Laboratory results as given in ChEMBL document CHEMBL2163282, “Discovery and characterization of AZD9272 and AZD6538-Two novel mGluR5 negative allosteric modulators selected for clinical development” (Bioorg Med Chem Lett, 2012).

What was measured:
[1] = molecular target: T1, Metabotropic glutamate receptor 5 (Homo sapiens, UniProt P41594); experiment: Binding affinity to human mGluR5 expressed in HEK293 cell membranes expressing GLAST assessed as per mg of protein after 1 hr by scintillation counter; settings: tested as the 3H-labelled form
[2] = molecular target: T1, Metabotropic glutamate receptor 5; experiment: Binding affinity to human mGluR5 expressed in HEK293 cell membranes expressing GLAST assessed as per mg of protein after 1 hr by scintillation counter in presence of 20 nM MPEP; settings: tested as the 3H-labelled form
Outline: (§1)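 [3H]AZD9272 equilibrium saturation binding on membranes from human mGluR5-GHEK cells (HEK293 stably expressing glutamate/aspartate transporter), run without MPEP or with 10 or 20 nM MPEP; filtration termination; Kd and Bmax (pmol/mg protein) derived per assay, three separate assays.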

[3] = Ratio of drug level in brain to plasma of Sprague-Dawley rat at 3 umol/kg, po; assay type: ADME; settings: read-out: BPR
Outline: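 Rats were given an oral dose of 3 µmol/kg. Total brain exposure was compared with plasma exposure to give a brain-to-plasma ratio.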

[4] = molecular target: Metabotropic glutamate receptor 4 (Homo sapiens) (UniProt Q14833); experiment: Agonist activity at mGluR4 assessed as effect on intracellular Ca2+ level up to 30 uM by cell based FLIPR assay; assay type: functional
Chain of Metabotropic glutamate receptor 4 (Homo sapiens) (Q14833 whole entry): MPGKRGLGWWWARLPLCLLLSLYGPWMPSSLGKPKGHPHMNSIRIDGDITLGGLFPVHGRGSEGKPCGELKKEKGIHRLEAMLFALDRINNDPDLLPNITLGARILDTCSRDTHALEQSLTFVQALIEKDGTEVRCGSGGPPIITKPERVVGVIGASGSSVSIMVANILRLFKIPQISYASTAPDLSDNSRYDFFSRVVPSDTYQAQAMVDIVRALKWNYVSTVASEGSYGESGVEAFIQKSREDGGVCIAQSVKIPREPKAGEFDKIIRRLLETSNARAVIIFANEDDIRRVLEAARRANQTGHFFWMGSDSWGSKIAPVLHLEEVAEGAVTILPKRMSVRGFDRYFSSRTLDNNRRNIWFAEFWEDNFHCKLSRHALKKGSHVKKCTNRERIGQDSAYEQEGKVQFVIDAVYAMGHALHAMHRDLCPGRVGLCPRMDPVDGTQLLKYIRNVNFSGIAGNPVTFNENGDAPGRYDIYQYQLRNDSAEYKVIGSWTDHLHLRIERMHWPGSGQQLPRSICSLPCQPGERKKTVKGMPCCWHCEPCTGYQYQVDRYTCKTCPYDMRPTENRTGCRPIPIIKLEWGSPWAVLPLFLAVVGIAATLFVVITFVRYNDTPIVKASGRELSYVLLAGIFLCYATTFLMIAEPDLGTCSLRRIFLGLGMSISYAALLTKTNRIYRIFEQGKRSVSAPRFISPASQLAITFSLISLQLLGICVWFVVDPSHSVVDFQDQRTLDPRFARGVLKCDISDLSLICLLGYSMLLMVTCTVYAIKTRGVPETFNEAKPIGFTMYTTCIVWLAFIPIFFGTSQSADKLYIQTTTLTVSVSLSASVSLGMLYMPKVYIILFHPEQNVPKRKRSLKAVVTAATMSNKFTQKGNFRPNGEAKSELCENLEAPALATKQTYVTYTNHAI
Outline: (§2)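 Each of the seven other mGluR subtypes was tested at concentrations up to 30 µM. Agonist, antagonist and positive allosteric modulator modes were each assessed. Read-out was the change in intracellular Ca2+ on FLIPR.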

[5] = molecular target: T1, Metabotropic glutamate receptor 5; settings: HEK293, tested as the 3H-labelled form
[6] = molecular target: Metabotropic glutamate receptor 5 (Rattus norvegicus) (UniProt P31424); experiment: Binding affinity to mGluR5 in Sprague-Dawley rat striatum assessed per mg of protein after 60 mins by autoradiographic analysis; settings: tested as the 3H-labelled form
Chain of Metabotropic glutamate receptor 5 (Rattus norvegicus) (P31424 21-1203 limits assumed): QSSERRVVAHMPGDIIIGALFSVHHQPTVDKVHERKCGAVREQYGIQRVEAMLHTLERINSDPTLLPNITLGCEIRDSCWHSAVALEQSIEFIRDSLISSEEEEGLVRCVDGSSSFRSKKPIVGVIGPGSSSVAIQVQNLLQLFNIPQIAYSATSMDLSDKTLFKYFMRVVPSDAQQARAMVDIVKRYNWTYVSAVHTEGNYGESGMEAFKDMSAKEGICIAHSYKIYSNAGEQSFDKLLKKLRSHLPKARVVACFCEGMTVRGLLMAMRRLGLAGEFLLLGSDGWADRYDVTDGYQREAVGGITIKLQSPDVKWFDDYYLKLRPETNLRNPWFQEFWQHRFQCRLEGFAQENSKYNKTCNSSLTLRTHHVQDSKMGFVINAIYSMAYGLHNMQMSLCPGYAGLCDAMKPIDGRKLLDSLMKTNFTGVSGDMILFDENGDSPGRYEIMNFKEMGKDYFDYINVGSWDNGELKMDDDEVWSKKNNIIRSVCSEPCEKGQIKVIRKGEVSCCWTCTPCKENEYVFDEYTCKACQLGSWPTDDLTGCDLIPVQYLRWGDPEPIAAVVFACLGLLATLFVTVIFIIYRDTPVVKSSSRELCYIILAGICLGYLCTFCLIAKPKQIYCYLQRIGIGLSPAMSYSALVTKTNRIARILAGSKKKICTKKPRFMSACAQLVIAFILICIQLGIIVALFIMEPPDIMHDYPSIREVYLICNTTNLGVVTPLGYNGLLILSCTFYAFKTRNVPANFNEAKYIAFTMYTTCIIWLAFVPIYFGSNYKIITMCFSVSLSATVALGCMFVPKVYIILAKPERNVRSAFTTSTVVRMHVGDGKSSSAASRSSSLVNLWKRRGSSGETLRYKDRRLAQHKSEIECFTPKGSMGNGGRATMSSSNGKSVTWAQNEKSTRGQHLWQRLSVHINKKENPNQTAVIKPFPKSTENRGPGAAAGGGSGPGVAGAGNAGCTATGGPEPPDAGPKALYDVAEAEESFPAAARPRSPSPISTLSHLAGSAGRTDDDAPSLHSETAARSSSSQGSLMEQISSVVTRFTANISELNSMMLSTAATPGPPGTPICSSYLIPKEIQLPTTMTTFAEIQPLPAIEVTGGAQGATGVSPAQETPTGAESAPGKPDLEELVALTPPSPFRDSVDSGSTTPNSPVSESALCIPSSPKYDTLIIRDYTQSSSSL

[7] = molecular target: Metabotropic glutamate receptor 2 (Homo sapiens) (UniProt Q14416); experiment: Antagonist activity at mGluR2 assessed as effect on intracellular Ca2+ level up to 30 uM by cell based FLIPR assay; assay type: functional; outline: as §2
[8] = molecular target: Metabotropic glutamate receptor 7 (Homo sapiens) (UniProt Q14831); experiment: Antagonist activity at mGluR7 assessed as effect on intracellular Ca2+ level up to 30 uM by cell based FLIPR assay; assay type: functional; outline: as §2
Chain of Metabotropic glutamate receptor 7 (Homo sapiens) (Q14831 whole entry): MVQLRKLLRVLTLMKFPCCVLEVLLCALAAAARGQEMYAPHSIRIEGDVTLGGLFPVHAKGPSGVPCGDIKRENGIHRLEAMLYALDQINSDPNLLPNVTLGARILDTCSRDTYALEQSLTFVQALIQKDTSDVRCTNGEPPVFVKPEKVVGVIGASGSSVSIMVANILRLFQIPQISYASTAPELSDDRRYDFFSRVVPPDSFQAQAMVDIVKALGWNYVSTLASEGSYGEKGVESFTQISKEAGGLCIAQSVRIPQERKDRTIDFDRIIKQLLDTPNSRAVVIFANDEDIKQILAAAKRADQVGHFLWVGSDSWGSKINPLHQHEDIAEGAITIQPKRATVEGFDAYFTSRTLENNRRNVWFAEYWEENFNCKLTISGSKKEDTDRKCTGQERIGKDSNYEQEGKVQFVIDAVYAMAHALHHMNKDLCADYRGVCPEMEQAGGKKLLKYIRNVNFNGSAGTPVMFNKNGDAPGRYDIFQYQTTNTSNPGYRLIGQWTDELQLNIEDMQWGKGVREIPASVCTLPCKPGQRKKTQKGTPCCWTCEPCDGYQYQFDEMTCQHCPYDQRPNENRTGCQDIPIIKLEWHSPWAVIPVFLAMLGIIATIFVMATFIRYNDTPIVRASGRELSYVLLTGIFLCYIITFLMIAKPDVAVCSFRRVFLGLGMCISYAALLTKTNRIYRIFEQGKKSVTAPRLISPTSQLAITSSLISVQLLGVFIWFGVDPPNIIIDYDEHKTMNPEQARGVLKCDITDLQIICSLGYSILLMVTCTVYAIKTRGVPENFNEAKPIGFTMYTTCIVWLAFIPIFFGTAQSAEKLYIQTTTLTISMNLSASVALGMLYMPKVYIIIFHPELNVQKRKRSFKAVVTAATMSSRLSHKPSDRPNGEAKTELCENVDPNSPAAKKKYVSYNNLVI

[9] = molecular target: Metabotropic glutamate receptor 6 (Homo sapiens) (UniProt O15303); experiment: Agonist activity at mGluR6 assessed as effect on intracellular Ca2+ level up to 30 uM by cell based FLIPR assay; assay type: functional; outline: as §2
Chain of Metabotropic glutamate receptor 6 (Homo sapiens) (O15303 whole entry): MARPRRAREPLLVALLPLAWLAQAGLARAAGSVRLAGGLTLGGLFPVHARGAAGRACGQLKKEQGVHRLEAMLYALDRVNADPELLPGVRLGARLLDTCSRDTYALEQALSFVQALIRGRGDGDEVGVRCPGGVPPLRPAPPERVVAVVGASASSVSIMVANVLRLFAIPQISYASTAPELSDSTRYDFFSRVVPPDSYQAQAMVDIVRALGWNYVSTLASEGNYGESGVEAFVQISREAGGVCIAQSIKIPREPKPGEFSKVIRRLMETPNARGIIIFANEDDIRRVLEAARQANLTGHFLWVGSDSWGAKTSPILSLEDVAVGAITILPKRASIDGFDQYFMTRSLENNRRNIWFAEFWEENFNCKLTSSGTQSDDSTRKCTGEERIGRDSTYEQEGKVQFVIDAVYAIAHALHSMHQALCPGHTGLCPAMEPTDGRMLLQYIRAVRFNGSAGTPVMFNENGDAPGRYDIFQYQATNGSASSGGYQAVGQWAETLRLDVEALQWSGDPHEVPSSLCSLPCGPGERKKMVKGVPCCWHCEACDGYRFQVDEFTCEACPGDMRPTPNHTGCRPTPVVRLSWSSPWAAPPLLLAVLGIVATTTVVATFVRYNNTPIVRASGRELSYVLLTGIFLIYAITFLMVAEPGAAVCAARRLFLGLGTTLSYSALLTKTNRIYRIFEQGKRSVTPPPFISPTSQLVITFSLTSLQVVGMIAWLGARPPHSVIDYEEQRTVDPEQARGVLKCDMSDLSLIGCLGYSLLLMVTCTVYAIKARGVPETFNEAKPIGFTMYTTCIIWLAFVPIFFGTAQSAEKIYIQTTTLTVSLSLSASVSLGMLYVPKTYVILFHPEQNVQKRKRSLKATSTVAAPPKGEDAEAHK

[10] = molecular target: Metabotropic glutamate receptor 5 (Rattus norvegicus) (UniProt P31424); experiment: Negative allosteric modulation of rat recombinant mGluR5 expressed in HEK293 cells expressing GLAST assessed as inhibition of DHPG-induced intracellular Ca2+ level at 0.001 to 3 uM after 30 mins by FLIPR assay; assay type: functional, cell-based
[11] = molecular target: T1, Metabotropic glutamate receptor 5; experiment: Binding affinity to human mGluR5 expressed in HEK293 cell membranes expressing GLAST assessed as per mg of protein after 1 hr by scintillation counter in presence of 10 nM MPEP; settings: tested as the 3H-labelled form; outline: as §1
[12] = molecular target: Metabotropic glutamate receptor 8 (Homo sapiens) (UniProt O00222); experiment: Positive allosteric modulation of mGluR8 assessed as effect on intracellular Ca2+ level up to 30 uM by cell based FLIPR assay; assay type: functional; outline: as §2
[13] = molecular target: Metabotropic glutamate receptor 7 (Homo sapiens) (UniProt Q14831); experiment: Agonist activity at mGluR7 assessed as effect on intracellular Ca2+ level up to 30 uM by cell based FLIPR assay; assay type: functional; outline: as §2
[14] = molecular target: Metabotropic glutamate receptor 4 (Homo sapiens) (UniProt Q14833); experiment: Positive allosteric modulation of mGluR4 assessed as effect on intracellular Ca2+ level up to 30 uM by cell based FLIPR assay; assay type: functional; outline: as §2
[15] = molecular target: Metabotropic glutamate receptor 1 (Homo sapiens) (UniProt Q13255); experiment: Positive allosteric modulation of mGluR1 assessed as effect on intracellular Ca2+ level up to 30 uM by cell based FLIPR assay; assay type: functional; outline: as §2
Chain of Metabotropic glutamate receptor 1 (Homo sapiens) (Q13255 19-1194 limits assumed): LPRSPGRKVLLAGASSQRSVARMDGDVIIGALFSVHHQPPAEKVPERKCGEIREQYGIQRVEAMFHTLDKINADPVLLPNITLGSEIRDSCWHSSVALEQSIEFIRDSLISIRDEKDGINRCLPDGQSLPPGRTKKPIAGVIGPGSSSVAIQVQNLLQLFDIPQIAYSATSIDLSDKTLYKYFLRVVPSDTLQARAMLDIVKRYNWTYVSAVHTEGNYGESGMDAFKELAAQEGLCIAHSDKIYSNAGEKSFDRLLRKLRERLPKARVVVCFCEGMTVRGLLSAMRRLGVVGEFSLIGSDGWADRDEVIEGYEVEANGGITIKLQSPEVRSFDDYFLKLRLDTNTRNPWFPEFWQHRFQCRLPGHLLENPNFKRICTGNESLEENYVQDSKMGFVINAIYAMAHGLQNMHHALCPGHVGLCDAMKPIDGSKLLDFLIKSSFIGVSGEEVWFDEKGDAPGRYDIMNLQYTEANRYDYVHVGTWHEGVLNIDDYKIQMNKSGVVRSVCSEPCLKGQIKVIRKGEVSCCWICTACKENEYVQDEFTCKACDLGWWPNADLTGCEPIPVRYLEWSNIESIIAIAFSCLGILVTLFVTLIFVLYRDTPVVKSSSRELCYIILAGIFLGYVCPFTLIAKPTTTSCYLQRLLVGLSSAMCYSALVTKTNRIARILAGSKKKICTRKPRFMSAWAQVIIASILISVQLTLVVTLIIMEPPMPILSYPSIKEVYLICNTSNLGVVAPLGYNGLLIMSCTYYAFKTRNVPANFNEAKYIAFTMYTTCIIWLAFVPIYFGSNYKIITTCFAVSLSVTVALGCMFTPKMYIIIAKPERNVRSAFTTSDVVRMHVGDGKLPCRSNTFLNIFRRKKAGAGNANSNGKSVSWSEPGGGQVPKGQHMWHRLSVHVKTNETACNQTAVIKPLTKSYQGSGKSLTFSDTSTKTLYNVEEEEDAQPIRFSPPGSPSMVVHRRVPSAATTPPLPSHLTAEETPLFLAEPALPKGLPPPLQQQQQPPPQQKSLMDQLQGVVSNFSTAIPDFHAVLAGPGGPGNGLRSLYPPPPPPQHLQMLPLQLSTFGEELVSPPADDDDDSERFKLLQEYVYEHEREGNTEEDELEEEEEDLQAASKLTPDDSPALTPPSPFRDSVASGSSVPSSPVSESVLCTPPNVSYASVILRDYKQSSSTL

[16] = molecular target: Metabotropic glutamate receptor 1 (Homo sapiens) (UniProt Q13255); experiment: Antagonist activity at mGluR1 assessed as effect on intracellular Ca2+ level up to 30 uM by cell based FLIPR assay; assay type: functional; outline: as §2
[17] = AUC in Sprague-Dawley rat at 3 umol/kg, po; assay type: ADME, organism-based; settings: plasma
Outline: (§3)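 Male rats (n = 3) received a single oral dose of 3 µmol/kg. Vehicle was Polyvidon K30 1.7 mg/ml, sodium lauryl sulphate 0.34 mg/ml and glycerin 25.0 mg/ml in water. Plasma levels were measured by liquid–liquid extraction and reversed-phase LC-MS/MS (APCI or ESI).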

[18] = molecular target: T1, Metabotropic glutamate receptor 5; settings: HEK293, tested as the 3H-labelled form; remark: listed apart in the source
[19] = Intrinsic clearance in human liver microsomes; assay type: ADME, Microsome; settings: read-out: CLH
Outline: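 Intrinsic clearance was determined in human or rat microsomes and expressed per min per mg protein.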

[20] = molecular target: T1, Metabotropic glutamate receptor 5; experiment: Binding affinity to human mGluR5 expressed in HEK293 cell membranes expressing GLAST assessed as per mg of protein after 1 hr by scintillation counter in absence of MPEP; settings: tested as the 3H-labelled form; outline: as §1
[21] = molecular target: Metabotropic glutamate receptor 5 (Rattus norvegicus, UniProt P31424); experiment: Displacement of [3H]AZD9272 from mGluR5 in Sprague-Dawley rat striatum by autoradiographic analysis
Outline: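 Sections were cut from rat striatum (plates 13–16, 2 rats). They were incubated with 3 nM [3H]AZD9272 plus increasing concentrations of competitor. Nonspecific binding was defined with 10 µM MPEP. Bound label was read by autoradiography (mean, SD, n = 2).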

[22] = molecular target: T1, Metabotropic glutamate receptor 5; experiment: Displacement of [3H]MPEP from human mGluR5 expressed in HEK293 cell membranes expressing GLAST after 1 hr by scintillation counter
[23] = AUC (0 to 8 hrs) in Sprague-Dawley rat at 3 umol/kg, po; assay type: ADME, organism-based; parameters: time < 8 hr, dose 3 umol/kg, route oral; settings: plasma; outline: as §3
[24] = molecular target: T1, Metabotropic glutamate receptor 5; experiment: Displacement of [3H]AZD9272 from human mGluR5 expressed in HEK293 cell membranes expressing GLAST after 1 hr by scintillation counter

| Kp [3] | Activity [4] | inhibition [7] | inhibition [8] | Activity [9] | inhibition [10] | Activity [12] | Activity [13] | Activity [14] | Activity [15] | inhibition [16] | microsomal CLint [19] | other results | SMILES |
| --- | --- | --- | --- | --- | --- | --- | --- | --- | --- | --- | --- | --- | --- |
| 1 | < 50% | < 50% | < 50% | < 50% | 100% | < 50% | < 50% | < 50% | < 50% | < 50% | 13.5 µL/min/mg | Bmax [1]: 4.4 pmol; Bmax [2]: 5 pmol; T1/2 [5]: 7.85 min; Bmax [6]: 1550 fmol/mg; Bmax [11]: 5.1 pmol; AUC [17]: 5.4 µM·h; T1/2 [18]: 3.45 min; Bmax [20]: 5.3 pmol | N#Cc1cc(F)cc(-c2nc(-c3ccc(F)cn3)no2)c1 |
| 1 | < 50% | < 50% | < 50% | < 50% | 100% | < 50% | < 50% | < 50% | < 50% | < 50% | 3 µL/min/mg | IC50 [21]: 14.5 nM; Ki [22]: 28 nM; AUC(0-t) at 8 h [23]: 3.6 µM·h; Ki [24]: 17.9 nM | N#Cc1ccc(-c2noc(-c3cc(F)cc(C#N)c3)n2)nc1 |
